Tests used:
TBK1 (NLuc-TBK1) = target: T1, TBK1 (NLuc-TBK1) (Homo sapiens, UniProt Q9UHD2); experiment: NanoBRET cellular target engagement assay; format: cell-based; conditions: HEK293, 0.5 μM tracer K-5; n = 1 where no error, SEM n = 3
T1 sequence (Q9UHD2 1-729): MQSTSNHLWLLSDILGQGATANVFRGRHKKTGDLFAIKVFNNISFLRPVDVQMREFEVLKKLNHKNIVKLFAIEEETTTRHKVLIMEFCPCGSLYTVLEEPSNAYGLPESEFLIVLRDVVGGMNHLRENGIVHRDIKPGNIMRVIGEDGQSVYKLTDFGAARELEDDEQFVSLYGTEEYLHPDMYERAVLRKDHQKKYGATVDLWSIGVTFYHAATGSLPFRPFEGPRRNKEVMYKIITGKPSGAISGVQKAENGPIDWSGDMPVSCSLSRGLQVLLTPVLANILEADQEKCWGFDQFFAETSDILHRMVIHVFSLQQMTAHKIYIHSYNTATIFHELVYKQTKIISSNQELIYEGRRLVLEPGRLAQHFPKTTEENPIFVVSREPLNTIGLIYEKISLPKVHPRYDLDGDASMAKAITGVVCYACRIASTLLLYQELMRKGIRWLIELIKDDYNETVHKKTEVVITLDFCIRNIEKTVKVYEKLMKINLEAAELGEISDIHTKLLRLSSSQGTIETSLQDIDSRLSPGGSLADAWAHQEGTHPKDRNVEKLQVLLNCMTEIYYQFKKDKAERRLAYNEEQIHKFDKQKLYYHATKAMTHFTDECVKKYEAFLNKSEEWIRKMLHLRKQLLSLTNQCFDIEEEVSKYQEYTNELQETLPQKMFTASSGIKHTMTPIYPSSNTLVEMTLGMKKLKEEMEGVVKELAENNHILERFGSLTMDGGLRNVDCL
Method in brief: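 HEK293 cells were grown in DMEM with 10% FBS at 37 °C under 5% CO2, passaged every 72 h with trypsin and kept below confluency. Cells expressed NanoLuc fusions (DRAK1-NLuc or NLuc-TBK1). Dose–response was run per the manufacturer's protocol, with 0.5 μM tracer K-9 for DRAK1 and 0.5 μM tracer K-5 for TBK1. SEM was reported where assays were repeated.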

MARK3 (NLuc-MARK3) = MARK3 (NLuc-MARK3) (Homo sapiens, UniProt P27448); experiment: NanoBRET cellular target engagement assay; format: cell-based; conditions: for MARK3 NanoBRET IC50: HEK293, 0.5 μM tracer K-9, n = 1 where no error, SEM n = 2
Chain of MARK3 (NLuc-MARK3) (P27448 whole entry): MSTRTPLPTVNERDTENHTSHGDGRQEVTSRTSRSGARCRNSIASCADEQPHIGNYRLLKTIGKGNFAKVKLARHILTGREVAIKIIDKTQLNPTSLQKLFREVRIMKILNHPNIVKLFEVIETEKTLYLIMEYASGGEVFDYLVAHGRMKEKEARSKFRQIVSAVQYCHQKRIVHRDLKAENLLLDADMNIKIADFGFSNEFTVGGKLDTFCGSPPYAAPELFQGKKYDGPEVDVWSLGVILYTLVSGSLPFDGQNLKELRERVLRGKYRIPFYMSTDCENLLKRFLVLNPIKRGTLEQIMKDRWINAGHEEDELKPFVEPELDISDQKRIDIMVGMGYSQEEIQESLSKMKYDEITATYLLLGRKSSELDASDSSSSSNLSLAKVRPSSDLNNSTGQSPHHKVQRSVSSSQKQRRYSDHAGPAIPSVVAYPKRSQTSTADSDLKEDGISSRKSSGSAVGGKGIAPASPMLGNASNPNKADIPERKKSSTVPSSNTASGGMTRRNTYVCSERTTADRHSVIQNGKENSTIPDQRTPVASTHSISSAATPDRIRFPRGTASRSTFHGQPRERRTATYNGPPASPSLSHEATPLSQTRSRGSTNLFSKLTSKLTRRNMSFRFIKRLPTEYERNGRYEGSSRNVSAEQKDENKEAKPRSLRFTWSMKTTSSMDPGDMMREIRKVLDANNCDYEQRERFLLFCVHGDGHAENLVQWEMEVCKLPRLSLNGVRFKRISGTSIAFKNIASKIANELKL

[1] = test system: 403 wild-type (WT) human kinases; experiment: DiscoverX scanMAX kinome-wide selectivity screen; format: binding; conditions: 403 WT human kinases; for no. kinases with PoC < 10: DiscoverX scanMAX, 1 μM; for S10 (1 μM): Percentage of screened kinases with PoC values < 10 at 1 μM
16-member kinase panel = experiment: Eurofins custom enzymatic kinase panel, count of kinases inhibited; format: biochemical; conditions: 16-member Eurofins panel, 1 μM
Method in brief: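 Radiometric kinase assays were run with ATP at Km. Each test compound was tested at a single concentration of 1 μM, in duplicate, against each panel kinase, with results as percent of control. The count is the number of kinases at ≤ 10 PoC, i.e. inhibited ≥ 90%.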

MARK4 (NLuc-MARK4) = target: T2, MARK4 (NLuc-MARK4) (Homo sapiens, UniProt Q96L34); experiment: NanoBRET cellular target engagement assay; format: cell-based; conditions: HEK293, 0.5 μM tracer K-5; n = 1 where no error, SEM n = 2
T2 sequence (Q96L34 1-752): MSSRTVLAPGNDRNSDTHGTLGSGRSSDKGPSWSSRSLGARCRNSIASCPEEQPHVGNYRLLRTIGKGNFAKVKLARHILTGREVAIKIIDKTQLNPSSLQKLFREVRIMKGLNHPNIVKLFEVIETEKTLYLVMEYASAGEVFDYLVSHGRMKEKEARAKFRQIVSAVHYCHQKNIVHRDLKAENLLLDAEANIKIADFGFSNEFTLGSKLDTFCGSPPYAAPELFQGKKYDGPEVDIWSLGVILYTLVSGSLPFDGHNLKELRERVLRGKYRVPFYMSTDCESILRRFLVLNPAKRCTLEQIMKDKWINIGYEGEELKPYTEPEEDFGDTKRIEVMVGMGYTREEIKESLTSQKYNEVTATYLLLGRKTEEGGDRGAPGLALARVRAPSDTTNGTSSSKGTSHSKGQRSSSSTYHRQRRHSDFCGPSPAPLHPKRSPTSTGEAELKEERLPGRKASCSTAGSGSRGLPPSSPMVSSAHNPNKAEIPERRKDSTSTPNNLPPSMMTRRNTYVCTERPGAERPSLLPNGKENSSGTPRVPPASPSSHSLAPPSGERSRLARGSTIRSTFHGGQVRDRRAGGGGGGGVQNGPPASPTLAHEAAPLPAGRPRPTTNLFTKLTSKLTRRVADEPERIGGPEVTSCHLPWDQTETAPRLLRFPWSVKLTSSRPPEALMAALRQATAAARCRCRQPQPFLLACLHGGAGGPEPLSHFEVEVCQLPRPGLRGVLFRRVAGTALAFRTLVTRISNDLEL

DRAK1 (DRAK1-NLuc) = target: T3, DRAK1 (DRAK1-NLuc) (Homo sapiens, UniProt Q9UEE5); experiment: NanoBRET cellular target engagement assay; format: cell-based; conditions: HEK293, 0.5 μM tracer K-9; n = 1 where no error, SEM n = 3
T3 sequence (Q9UEE5 1-414): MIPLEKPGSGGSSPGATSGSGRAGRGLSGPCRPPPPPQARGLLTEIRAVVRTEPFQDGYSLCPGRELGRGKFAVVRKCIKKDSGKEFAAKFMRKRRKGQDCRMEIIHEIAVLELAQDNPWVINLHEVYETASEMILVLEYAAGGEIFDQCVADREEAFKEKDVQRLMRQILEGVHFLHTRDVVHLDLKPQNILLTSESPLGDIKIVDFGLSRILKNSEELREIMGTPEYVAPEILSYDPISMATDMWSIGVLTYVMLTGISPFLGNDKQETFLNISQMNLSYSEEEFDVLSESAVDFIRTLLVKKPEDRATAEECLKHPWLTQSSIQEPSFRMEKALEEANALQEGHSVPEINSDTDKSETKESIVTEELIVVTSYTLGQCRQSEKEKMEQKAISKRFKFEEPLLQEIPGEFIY

PAMPA permeability = format: in vitro ADME; conditions: PBS pH 7.4, 5 h incubation
Method in brief: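 DMSO stocks of test compound were diluted in PBS pH 7.4 and added to the donor side of a precoated PAMPA plate, with PBS pH 7.4 as acceptor, for 5 h. Both compartments were quantified by chemiluminescent nitrogen detection against a calibration curve, with background nitrogen corrected. Effective permeability was calculated from donor and acceptor concentrations, using measured rather than assumed solubility.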

NUAK1 [2] = target: T4, NUAK1 (Homo sapiens, UniProt O60285); experiment: Eurofins kinase enzymatic radiometric assay; format: biochemical; conditions: enzymatic IC50 values
T4 sequence (O60285 1-661): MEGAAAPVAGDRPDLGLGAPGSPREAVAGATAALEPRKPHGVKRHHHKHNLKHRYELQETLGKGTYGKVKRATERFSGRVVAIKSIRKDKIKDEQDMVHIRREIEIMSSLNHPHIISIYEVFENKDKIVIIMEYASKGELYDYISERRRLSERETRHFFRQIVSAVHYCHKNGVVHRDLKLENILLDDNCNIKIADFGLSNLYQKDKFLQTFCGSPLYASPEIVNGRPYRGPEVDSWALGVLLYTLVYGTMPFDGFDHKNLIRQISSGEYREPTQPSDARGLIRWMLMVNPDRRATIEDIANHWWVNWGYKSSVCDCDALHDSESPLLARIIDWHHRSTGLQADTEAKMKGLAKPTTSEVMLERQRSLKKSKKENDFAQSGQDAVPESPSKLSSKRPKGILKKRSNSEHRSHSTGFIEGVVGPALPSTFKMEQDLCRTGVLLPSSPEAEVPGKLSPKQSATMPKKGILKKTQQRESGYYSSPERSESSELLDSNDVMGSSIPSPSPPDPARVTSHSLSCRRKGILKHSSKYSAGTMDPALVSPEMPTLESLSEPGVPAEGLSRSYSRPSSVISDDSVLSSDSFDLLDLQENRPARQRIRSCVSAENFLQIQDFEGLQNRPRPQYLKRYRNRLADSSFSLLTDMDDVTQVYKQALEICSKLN
Method in brief: (§1)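 Both kinases of each pair (NUAK1/NUAK2; TBK1/IKKε) were tested in radiometric assays with ATP at Km. Test compounds were run as 9-point dose–response curves in duplicate. IC50 values for the two kinases were then compared as a fold difference.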

NUAK1 [3] = target: T4, NUAK1; experiment: NanoBRET assay follow-up; format: cell-based
TYK2 = TYK2 (Homo sapiens, UniProt P29597); experiment: NanoBRET assay follow-up; format: cell-based; conditions: singlicate (n = 1) dose–response
Chain of TYK2 (P29597 whole entry): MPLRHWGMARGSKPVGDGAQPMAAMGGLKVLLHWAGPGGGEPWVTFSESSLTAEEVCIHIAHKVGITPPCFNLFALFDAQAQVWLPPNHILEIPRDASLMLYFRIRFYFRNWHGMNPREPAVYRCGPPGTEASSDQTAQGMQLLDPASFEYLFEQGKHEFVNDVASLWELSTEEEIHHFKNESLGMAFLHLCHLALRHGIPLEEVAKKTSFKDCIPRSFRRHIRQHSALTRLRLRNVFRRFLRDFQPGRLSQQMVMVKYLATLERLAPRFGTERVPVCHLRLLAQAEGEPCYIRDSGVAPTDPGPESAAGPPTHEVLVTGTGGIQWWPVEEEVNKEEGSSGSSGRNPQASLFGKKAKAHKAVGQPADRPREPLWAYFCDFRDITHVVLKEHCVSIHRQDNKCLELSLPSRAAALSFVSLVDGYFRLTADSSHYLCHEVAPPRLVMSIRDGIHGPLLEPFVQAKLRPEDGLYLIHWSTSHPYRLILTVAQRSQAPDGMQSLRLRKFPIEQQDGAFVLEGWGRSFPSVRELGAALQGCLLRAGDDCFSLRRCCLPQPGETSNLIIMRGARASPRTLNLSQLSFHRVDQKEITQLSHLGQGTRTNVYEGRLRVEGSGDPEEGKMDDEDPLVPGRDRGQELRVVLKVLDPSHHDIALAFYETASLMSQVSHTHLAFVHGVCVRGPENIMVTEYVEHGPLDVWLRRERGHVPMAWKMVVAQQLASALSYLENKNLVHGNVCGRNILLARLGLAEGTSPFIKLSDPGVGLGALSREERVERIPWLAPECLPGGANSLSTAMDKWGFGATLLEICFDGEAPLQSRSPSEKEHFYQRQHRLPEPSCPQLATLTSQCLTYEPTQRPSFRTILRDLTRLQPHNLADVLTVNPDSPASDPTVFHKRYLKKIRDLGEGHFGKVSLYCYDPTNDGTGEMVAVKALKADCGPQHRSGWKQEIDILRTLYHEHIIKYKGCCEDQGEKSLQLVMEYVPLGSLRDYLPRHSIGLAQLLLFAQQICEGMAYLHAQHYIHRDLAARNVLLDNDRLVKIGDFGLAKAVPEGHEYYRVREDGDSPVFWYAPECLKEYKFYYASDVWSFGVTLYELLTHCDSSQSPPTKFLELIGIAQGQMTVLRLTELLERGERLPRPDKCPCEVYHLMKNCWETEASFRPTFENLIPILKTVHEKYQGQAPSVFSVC

MYLK2 = MYLK2 (Homo sapiens, UniProt Q9H1R3); experiment: NanoBRET assay follow-up; format: cell-based
Chain of MYLK2 (Q9H1R3 whole entry): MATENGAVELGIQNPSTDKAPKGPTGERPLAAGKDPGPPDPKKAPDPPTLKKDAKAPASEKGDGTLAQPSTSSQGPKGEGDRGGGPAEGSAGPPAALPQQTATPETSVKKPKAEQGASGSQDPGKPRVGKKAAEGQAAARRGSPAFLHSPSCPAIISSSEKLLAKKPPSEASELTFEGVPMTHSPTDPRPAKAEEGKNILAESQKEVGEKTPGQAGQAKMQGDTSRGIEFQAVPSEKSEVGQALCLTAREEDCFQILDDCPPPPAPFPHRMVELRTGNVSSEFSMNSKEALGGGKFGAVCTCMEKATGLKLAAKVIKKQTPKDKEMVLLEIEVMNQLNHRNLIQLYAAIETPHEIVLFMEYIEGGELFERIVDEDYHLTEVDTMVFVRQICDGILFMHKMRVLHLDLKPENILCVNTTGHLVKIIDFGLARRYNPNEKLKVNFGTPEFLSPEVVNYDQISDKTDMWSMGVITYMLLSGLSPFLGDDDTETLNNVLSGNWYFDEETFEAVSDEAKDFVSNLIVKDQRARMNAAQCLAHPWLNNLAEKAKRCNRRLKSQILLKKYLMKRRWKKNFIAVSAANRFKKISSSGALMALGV

TBK1 = target: T5, TBK1 (Homo sapiens, UniProt Q9UHD2); experiment: Eurofins kinase enzymatic radiometric assay; format: biochemical; conditions: enzymatic IC50 values
T5 sequence (Q9UHD2 1-729): T1 sequence (Q9UHD2 1-729)
Method in brief: as §1

Row | Structure (SMILES) | no. kinases with PoC < 10 [1] | S10 (1 μM) [1] | no. kinases ≤ 10 PoC in enzyme panel (16-member kinase panel) | Pe (permeability coefficient, PAMPA) (PAMPA permeability) | further results
1 | O=C(NCCCNc1nc(Nc2cccc(NC(=O)N3CCCC3)c2)ncc1Br)C1CCC1 [Compound 18, N-(3-((5-Bromo-4-((3-(cyclobutanecarboxamido)propyl)amino)pyrimidin-2-yl)amino)phenyl)pyrrolidine-1-carboxamide] | 90 | 0.223 | 16 | – | TBK1 NanoBRET IC50 (TBK1 (NLuc-TBK1)): submicromolar; MARK3 NanoBRET IC50 (MARK3 (NLuc-MARK3)): submicromolar; MARK4 NanoBRET IC50 (MARK4 (NLuc-MARK4)): submicromolar; DRAK1 NanoBRET IC50 (DRAK1 (DRAK1-NLuc)): submicromolar
2 | Brc1cnc(Nc2cccc(CN3CCOCC3)c2)nc1NCCc1c[nH]cn1 [Compound 9, N^4-(2-(1H-Imidazol-4-yl)ethyl)-5-bromo-N^2-(3-(morpholinomethyl)phenyl)pyrimidine-2,4-diamine] | 94 | 0.233 | 13 | low permeability | MARK3 NanoBRET IC50 (MARK3 (NLuc-MARK3)): submicromolar; MARK4 NanoBRET IC50 (MARK4 (NLuc-MARK4)): submicromolar; DRAK1 NanoBRET IC50 (DRAK1 (DRAK1-NLuc)): submicromolar
3 | NS(=O)(=O)c1ccc(CNc2nc(Nc3cccc(NC(=O)N4CCCC4)c3)ncc2Br)cc1 [Compound 13, N-(3-((5-Bromo-4-((4-sulfamoylbenzyl)amino)pyrimidin-2-yl)amino)phenyl)pyrrolidine-1-carboxamide] | – | 0.03 | 4 | below the limit of quantitation | fold difference between NUAK1 and NUAK2 (NUAK1 [2]): ~3 fold
4 | O=C(NCCCNc1nc(Nc2cccc(NC(=O)N3CCCC3)c2)ncc1I)c1cccs1 [BX-795, reference compound] | – | – | 16 | – | IC50 (MARK3 (NLuc-MARK3)): 515 nM; IC50 (NUAK1 [3]): 187 nM; fold loss in potency, enzymatic to NanoBRET, NUAK1 (NUAK1 [3]; published enzymatic IC50 vs NanoBRET IC50): ~34 fold
5 | NS(=O)(=O)c1ccc(CNc2ccnc(Nc3cccc(CN4CCOCC4)c3)n2)cc1 [Compound 19, 4-(((2-((3-(Morpholinomethyl)phenyl)amino)pyrimidin-4-yl)amino)methyl)benzenesulfonamide] | 3 | 0.007 | 0 | – | TYK2 NanoBRET IC50 (TYK2): did not have any activity
6 | NS(=O)(=O)c1ccc(CNc2ccnc(Nc3cccc(NC(=O)N4CCCC4)c3)n2)cc1 [Compound 16, N-(3-((4-((4-Sulfamoylbenzyl)amino)pyrimidin-2-yl)amino)phenyl)pyrrolidine-1-carboxamide] | 1 | – | 0 | below the limit of quantitation | TYK2 NanoBRET IC50 (TYK2): did not have any activity
7 | Cc1nn(CC(F)(F)F)cc1Nc1nccc(NCCc2cnc[nH]2)n1 [Compound 15, N^4-(2-(1H-Imidazol-5-yl)ethyl)-N^2-(3-methyl-1-(2,2,2-trifluoroethyl)-1H-pyrazol-4-yl)pyrimidine-2,4-diamine] | 0 | – | 0 | low permeability | fold loss in potency, enzymatic versus NanoBRET, MYLK2 (MYLK2): < 10 fold; MYLK2 NanoBRET IC50 (MYLK2; singlicate (n = 1) dose–response): single digit micromolar activity
8 | Cc1nn(CC(F)(F)F)cc1Nc1ncc(C2CC2)c(NCc2ccc(S(N)(=O)=O)cc2)n1 [Compound 5, 4-(((5-Cyclopropyl-2-((3-methyl-1-(2,2,2-trifluoroethyl)-1H-pyrazol-4-yl)amino)pyrimidin-4-yl)amino)methyl)benzenesulfonamide] | 2 | 0.005 | 1 | below the limit of quantitation | fold difference in potency for TBK1 and IKKε (TBK1): 8 fold

From article PMC8802302 (Journal of Medicinal Chemistry, 2021)
